Assay results taken from ChEMBL document CHEMBL5046273, “Development of a Novel, Small-Molecule Brain-Penetrant Histone Deacetylase Inhibitor That Enhances Spatial Memory Formation in Mice” (J Med Chem, 2022).
Calls of active or inactive are those of the source. The rule behind the calls is not given here.

Tests used:
[1] = target: T1, Histone deacetylase 2 (Homo sapiens, UniProt Q92769); test: Inhibition of HDAC2 in human DU-145 cells assessed as increase in histone H3 acetylation after 24 hrs by immunofluorescence microscopy; type: cell-based
T1 sequence (Q92769 whole entry): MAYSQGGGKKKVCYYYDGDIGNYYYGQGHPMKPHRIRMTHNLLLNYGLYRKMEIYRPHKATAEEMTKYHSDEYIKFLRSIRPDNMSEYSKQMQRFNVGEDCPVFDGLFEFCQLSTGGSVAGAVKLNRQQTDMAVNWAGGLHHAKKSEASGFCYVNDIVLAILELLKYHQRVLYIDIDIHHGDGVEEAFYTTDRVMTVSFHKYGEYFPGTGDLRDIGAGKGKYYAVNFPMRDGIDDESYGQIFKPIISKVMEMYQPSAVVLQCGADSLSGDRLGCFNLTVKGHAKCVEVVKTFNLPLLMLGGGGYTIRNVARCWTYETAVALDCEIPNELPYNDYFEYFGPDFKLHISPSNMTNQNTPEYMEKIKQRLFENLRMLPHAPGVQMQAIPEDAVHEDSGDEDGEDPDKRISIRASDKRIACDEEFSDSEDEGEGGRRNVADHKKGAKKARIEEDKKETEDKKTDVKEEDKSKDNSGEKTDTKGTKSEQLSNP

[2] = Drug uptake in BALB/c mouse hippocampus at 20 to 40 mg/kg, ip measured after 10 mins by mass spectroscopy method; type: ADME, organism-based; conditions: in vivo, dose 20-40 mg/kg
In short: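 BALB/c mice were dosed i.p.: 20 mg/kg with brains taken at 10 min (two mice), or 40 mg/kg with brains taken at 10 and 30 min. Dorsal hippocampus was dissected on wet ice, extracted in acetonitrile and analysed by LC–MS/MS in MRM mode (m/z 485 [M+Na+] transitions) against a 4,5-diphenylimidazole internal standard.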

[3] = Tmax in Swiss Webster mouse brain at 40 mg/kg, ip by LC-MS/MS analysis; type: ADME, organism-based
In short: (§1)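 Single i.p. dose of 40 mg/kg in Swiss Webster mice; blood, brain and liver taken at several time points. Tissues homogenized in acetonitrile, centrifuged, spin-filtered, dried and reconstituted, with 4,5-diphenylimidazole as instrument standard. Quantified by LC–MS/MS on a C18 column with a formic acid/MeCN gradient. Mean ± SD (n = 4), fitted to a two-compartment PK model.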

[4] = tested on: DU-145; test: Cytotoxicity against human DU-145 cells assessed as reduction in cell viability incubated for 48 hrs by MTT assay; type: functional
In short: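 DU145 cells grown in DMEM with 10% FBS, penicillin/streptomycin and L-glutamine at 37 °C and 5% CO2. Cells seeded at 14 000/well and allowed to adhere 24 h. Compounds diluted from 10 mM DMSO stocks into medium (final 25–100 μM), DMSO vehicle, triplicate wells, 48 h. MTT 250 μg/mL for 4 h, dissolved in DMSO, A570 (ref 690). Normalized to DMSO; three independent experiments.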

[5] = AUC in Swiss Webster mouse brain at 40 mg/kg, ip by LC-MS/MS analysis; type: ADME, organism-based; set-up: dose 40 mg/kg; conditions: in vivo; in short: as §1
[6] = target: T1, Histone deacetylase 2; test: Inhibition of recombinant human full-length HDAC2 preincubated for 20 mins with DTT followed by enzyme addition and measured after 10 mins by Glo-luminescence assay
In short: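 Compounds were serially diluted and incubated with enzyme for 10 min. HDAC-Glo I/II substrate/developer was then added, and luminescence read after 40 min at 23 °C. IC50 from four-parameter fits from two independent titrations, mean ± SD.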

[7] = target: T2, Histone deacetylase (Homo sapiens) (UniProt Q13547+O15379+Q9UBN7+Q92769+Q9UQL6+Q8WUI4+Q9BY41+Q96DB2+P56524+Q9UKV0+Q969S8); test: Inhibition of HDAC in human DU-145 cells assessed as increase in histone H3 acetylation after 24 hrs by immunofluorescence microscopy; type: cell-based
In short: (§2)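 Cells were fixed in 4% PFA and permeabilized in TBS-T/BSA. Staining used anti-acetyl-H3 (Lys9/Lys14) at 1:2000, an AlexaFluor 488 secondary and DAPI. At least five random fields were imaged by fluorescence microscopy; three independent experiments.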

[8] = Half life in Swiss Webster mouse blood at 40 mg/kg, ip by LC-MS/MS analysis; type: ADME, organism-based; conditions: in vivo; in short: as §1
[9] = target: T2, Histone deacetylase (Homo sapiens); test: Inhibition of HDAC in human DU-145 cells assessed as increase in histone H3 acetylation at 50 to 100 uM after 24 hrs by immunofluorescence microscopy; type: cell-based; conditions: dose 50-100 µM; in short: as §2
[10] = Cmax in Swiss Webster mouse liver at 40 mg/kg, ip by LC-MS/MS analysis; type: ADME, organism-based; set-up: route intraperitoneal, dose 40 mg/kg; in short: as §1
[11] = Drug uptake in BALB/c mouse blood at 40 mg/kg, ip measured upto 60 mins by mass spectroscopy analysis; type: ADME, organism-based; conditions: in vivo, 1 h
In short: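 BALB/c mice received 40 mg/kg i.p. Retro-orbital blood was collected under isoflurane, then liver and whole brain after CO2 euthanasia, at 10, 30 and 60 min. Acetonitrile extracts were spin-filtered with 4,5-diphenylimidazole as instrument standard and analysed by LC–MS/MS.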

[12] = Tmax in Swiss Webster mouse liver at 40 mg/kg, ip by LC-MS/MS analysis; type: ADME, organism-based; in short: as §1
[13] = Elimination rate in Swiss Webster mouse brain at 40 mg/kg, ip by LC-MS/MS analysis; type: ADME, organism-based; in short: as §1
[14] = tested on: DU-145; test: Cytotoxicity against human DU-145 cells assessed as reduction in cell viability at 50 uM incubated for 48 hrs by MTT assay; type: functional
In short: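 DU145 cells in DMEM with 10% FBS were seeded at 14 000 cells/well and allowed to adhere for 24 h. Test agents were diluted from 10 mM DMSO stocks (100, 50, 25 µM; 10, 5, 1.25 nM) and applied in triplicate for 48 h at 37 °C, 5% CO2, with DMSO as vehicle. Read-out was 250 µg/mL MTT for 4 h, DMSO solubilization, and A570 with 690 nm reference. Values normalized to DMSO.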

[15] = tested on: Mus musculus; test: Cognitive enhancing effect in C57BL/6 mouse assessed as enhanced spatial memory at 20 to 40 mg/kg, ip measured after 24 hrs; type: functional, organism-based; conditions: dose 20-40 mg/kg
In short: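 Male C57BL/6 mice trained to 30 s of total exploration of two identical objects (20 min maximum). Immediately afterwards they received one i.p. injection at 5 mL/kg in 100% DMSO (20, 30 or 40 mg/kg); vehicle DMSO, NaBu 600 mg/kg in saline. Object placement (moved object) tested at 24 h and object recognition (novel object) at 48 h. Time with that object compared to chance (15 s) by one-sample t-test.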

[16] = AUC in Swiss Webster mouse liver at 40 mg/kg, ip by LC-MS/MS analysis; type: ADME, organism-based; set-up: dose 40 mg/kg; conditions: in vivo; in short: as §1
[17] = Elimination rate in Swiss Webster mouse liver at 40 mg/kg, ip by LC-MS/MS analysis; type: ADME, organism-based; in short: as §1

In the case of `CC(C)(C)OC(=O)CC(O)/C=C/CCSSCC/C=C/C(O)CC(=O)OC(C)(C)C` (stereo not drawn), the IC50 [1] is reported as 10 µM, the Drug uptake [2] is reported as “Active” and the Tmax [3] is reported as 10 min. The Activity [4] was “Dose-Dependent Effect”, the CC50 ([4]; read-out: LD50 (the source's name)) was 39 µM and the AUC [5] was 2019 ng·min/g. The IC50 [6] was 10 µM, the inhibition [7] was “Dose-Dependent Effect” and the t1/2 [8] was 45.4 min. The inhibition [9] was “Active”, the Cmax [10] was 530 ng/g and the Drug uptake [11] was “Active”. The Tmax [12] was 10 min, the k el [13] was 0.000867 s⁻¹ and the inhibition at 50 µM [14] was 50%. For the same molecule, the Activity [15] was “Active”, the AUC [16] was 31091 ng·min/g and the k el [17] was 0.000283 s⁻¹.
